Reference: ChEMBL document CHEMBL4513216, “Probing the Open Global Health Chemical Diversity Library for Multistage-Active Starting Points for Next-Generation Antimalarials” (ACS Infect Dis, 2020)

experiment: Toxicity liver stage against HepG2, at 10uM; format: cell-based; parameters: test concentration 10 uM, cell line HepG2-A16-CD81EGFP; details: human, HepG2-A16-CD81EGFP cells; read-out: INHIBITION
Outline: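 Uninfected HepG2-A16-CD81EGFP cells, 3 × 10^3 per well, 1536-well, plated on prespotted compound at 10 μM final, parasite-free screening media added to match infected plates; puromycin 10 μM positive, DMSO 0.5% negative; run in parallel with 48 h PbLuc assay at 37 °C, 5% CO2; viability by CellTiter-Glo luminescence, normalized to controls.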

Compound	cytotoxicity at 10 µM [%]
CCN(CC)CC1CN(CCc2ccccc2)Cc2nccn2C1 (configuration not stated)	-9.61
Cc1nc(-c2ccc(Cl)s2)sc1C(=O)NC(C)(C)C(N)=O	-3.04
Cc1nc(C)c(C)c(NCCSCc2[nH]cnc2C)n1	2.3
O=C(C[C@@H]1COC[C@H]2CN(Cc3ccncc3)C[C@@H]12)N1CCCC1	-2.3
CCCc1nnc(NCc2ccc(OC)c(C#N)c2)o1	-0.808
N#CC1(C(=O)N2C[C@H](Nc3ncccn3)[C@@H](C3CC3)C2)CCOCC1	5.44
N#CCCNC(=O)CSc1ccc(F)cc1F	3.94
Cn1cc(CN2CCC[C@]3(C[C@H](Oc4ccccn4)CO3)C2)cn1	5.44
O=C(c1cccs1)N1CCN(C(=O)c2ncoc2-c2ccco2)CC1	3.82
CC(C)N1CCC(C(=O)N2CCCN(c3ccccc3)CC2)CC1	7.4
COCCNc1c(-c2ccc(Cl)cc2)c(=O)c1=O	-1.99
Cc1noc(C)c1CN1CC[C@@H]2O[C@H](COCC(C)C)CC[C@@H]21	8.28
c1cc(C2CC2)n2cnc(C3CN(Cc4nccs4)CCO3)c2c1 (configuration not stated)	1.49
O=C(NCCCO)c1nnsc1-c1ccccc1	7.47
CCc1ccc(CN(C)c2cc(COC)nc3ccnn23)cc1	3.52
CCSc1nc2ccccc2c(=O)n1OCC(=O)OC	-5.49
CCNc1ccnc(N2CCN(Cc3ncccc3C)CC2)n1	-5.59
Cc1cc(C(=O)N2C[C@@H]3C(CN(C)CCCn4cccn4)[C@@H]3C2)c(C)o1 (some centres not stated)	-55.4
Nc1nc(C(=O)NCC2CCC3(CCNCC3)CO2)cs1 (configuration not stated)	21
Cc1ccc(CC(=O)Nc2ccc(CS(C)(=O)=O)c(F)c2)cc1	-2.77
Cc1n[nH]cc1CNC(=O)Nc1cccc(OCC(F)(F)F)c1	8.64
COc1cccc(CNC(=O)CC2CSc3nc(C)c(C)c(=O)n32)c1 (configuration not stated)	-4.31
CC(=O)N1CCC2(CCCN2Cc2cnn(C)c2)CC1	-2.27

Compound	cytotoxicity at 10 µM [%]
CCC(=O)N1CCCC1c1nc(N(C)C)ncc1-c1ccc(Cl)cc1 (configuration not stated)	5.82
O=C1CCC2(CCN(CC[C@@H](O)c3ccccc3)CC2)CN1CC1CC1	4.51
O=C(Nc1nccs1)NC1CCN(Cc2ccccn2)CC1	-5.72
CN1CCN(C=C2N=C(c3cc(-c4ccc(F)cc4)n[nH]3)ON2)CC1	-2.08
CC1=CCN(C(=O)Nc2ccccc2N2CCOC2=O)CC1	-0.724
COc1ccc(S(=O)(=O)Cc2cc(C)on2)cc1	7.55
Nc1cc(C(=O)N2CCOC(Cc3cccc(C(F)(F)F)c3)C2)ccn1 (configuration not stated)	-1.97
Cc1cc(Nc2ncccn2)nc(C2CCCN(CCO)C2)n1 (configuration not stated)	1.09
CCCS(=O)(=O)N1CCOC2(CCCN(Cc3ccccn3)C2)C1 (configuration not stated)	-0.58
CN(C)CC1(O)CCN(C(=O)c2ccc(-n3cccn3)cc2Cl)C1 (configuration not stated)	-0.662
CC(C)N1CCO[C@@H]2CN(C(=O)NCc3ccccc3)CC[C@@H]2C1	-102
O=C(NCc1sc2ccccc2c1Cl)c1cc2n(n1)CCNC2	7.94
c1ccc2c(c1)N(CC1CCOC1)CC21CCN(c2cnccn2)CC1 (configuration not stated)	-94.7
O=C(c1ccc2c(c1)OCCCO2)N1CCCCC1C1OCCO1 (configuration not stated)	-0.158
O=C(c1ccc2c(c1)COC2)N1CCN(CC2CC2)CC1	-7.18
N#Cc1cccnc1N[C@@H]1c2ccccc2C[C@@H]1O	2.28
O=C(NC1(c2cccc(F)c2)CCOCC1)c1cc[nH]n1	-6.83
CN(C)C(=O)N1CCn2nc(CNC(=O)CCc3ccccn3)cc2C1	-3.32
Cc1ncc2c(n1)CCN(C(=O)Cc1c(C)noc1C)C2	-8.55
CS(=O)(=O)c1cccc(C(N)c2ccc(Cl)cc2)c1 (configuration not stated)	-16.1
COCCCN(C)c1nc(-c2ccncc2)nc(C)c1C	2.8
CCc1cc(=O)[nH]c(-n2nc(C3CC3)cc2NC(=O)C2CC2)n1	26.5
Cc1nc(C)n(CC2CCCN2Cc2ccccn2)n1 (configuration not stated)	-0.186

Compound	cytotoxicity at 10 µM [%]
COCCn1cc2c(n1)C(CNCc1ccc(F)cc1)OCC2 (configuration not stated)	-9.47
CCc1cn[nH]c1C1CCN(c2cc(C)c3ccc(OC)cc3n2)CC1	18.7
CCS(=O)(=O)c1ncc(CN(C)C)n1Cc1ccccc1	1.73
COc1ccc2nc(C3CC3)cc(C(=O)NCc3noc(C)n3)c2c1	11.8
O=C(CCc1ccsc1)Nc1cnccc1O	9.56
O=C(O)c1ccnc(-c2ccnc(N3CCCCCC3)n2)c1	-10
Cc1cnc(C)c(N2C[C@H]3OC(=O)N(C4CCCC4)[C@H]3C2)n1	12.5
CCc1ccc(CC)c(NCC(=O)N2CCCC(NC(C)=O)C2)c1 (configuration not stated)	-5.87
Cc1nn(CC(=O)N2CCN(c3cnccn3)CC2)c(C)c1Cl	7.76
Cc1occc1C(=O)N1CCC2(CC1)NC(=O)CC2c1cnn(C)c1 (configuration not stated)	-4.99
O=C(O)CCNC(=O)N1CCc2c([nH]c3ccc(Cl)cc23)C1	11.9
Cc1nc(C2(NCC(=O)NC(=O)NCc3cccs3)CCCCC2)no1	-9.52
CCN(CC)c1ccc2ccc(C(=O)N(CCOC)CCOC)cn12	1.15
Nc1nc(CCNc2ncnc3c2CCN(C(=O)C2CC2)C3)cs1	-6.68
CCC(=O)N1CCc2[nH]cnc2C12CCN(CC1CCOC1)CC2 (configuration not stated)	-0.264
Cc1cscc1C(=O)Nc1cncnc1N(C)C	0.137
CC(COc1ccccc1)NCc1cn2ccccc2n1 (configuration not stated)	16.6
CCc1cc(N2CCC(NCCc3nc(C)c(C)s3)CC2)nc(C)n1	0.902
NCC1CCC(C(NC(=O)CC2CCCC2)c2ccccn2)CC1 (configuration not stated)	-14.6
CCC(c1ccccc1)S(=O)(=O)CCO (configuration not stated)	-136
CCc1ncc(C(=O)N2CCCOC(Cn3cccn3)C2)cn1 (configuration not stated)	-0.95
Cn1ccc(CN2CCOCC23CCNCC3)n1	6.77
Cc1ccc(-c2nc(CN3CCOC(Cn4cccn4)C3)cs2)o1 (configuration not stated)	-8.86

Compound	cytotoxicity at 10 µM [%]
Fc1ccc(CN2CCOC(Cn3cncn3)C2)c2ncccc12 (configuration not stated)	0.219
Cn1cc(CC2CCN(C(=O)NCc3cccc(C(N)=O)c3)C2)cn1 (configuration not stated)	-4.25
CN(c1ccc(C(C)(C)C)cc1)S(=O)(=O)c1cc(C(=O)O)cs1	-6.19
Cn1cc2c(n1)C(COCC1CC1)CN(Cc1ccsc1)C2 (configuration not stated)	-76.1
c1cc(CN2CCC(c3nnc4n3CCCCC4)CC2)c2nonc2c1	-1.08
O=C(NC[C@H]1OC[C@@H](NCc2ccccc2)[C@@H]1O)Nc1ccccc1	1.97
COCCN(Cc1sccc1C)C(=O)COc1ccccc1O	-145
O=C(c1ccccc1-n1cccn1)N1CCC(Nc2cccnn2)CC1	-15.9
CCC(CC)(CN)NC(C)c1ccccc1 (configuration not stated)	4.02
CC(Nc1cccc2c1OCCO2)C(=O)NC(N)=O (configuration not stated)	2.76
Cc1nc[nH]c1-c1c(-c2ccccc2)ncn1C1CCNC1 (configuration not stated)	-52.4
Cc1ccc2oc(=O)n(CCC(=O)N3CCC4(CN(C)C(=O)O4)C3)c2c1 (configuration not stated)	1.66
Cc1ccc(F)cc1-n1c(CN(C)S(C)(=O)=O)n[nH]c1=O	2.19
CCC(=O)N1CCC2(CC1)CC(CC(=O)NC1CC1)c1ccccc1O2 (configuration not stated)	2.64
CCN(CC)CCn1cc(NC(=O)c2ccccc2OC)cn1	7.04
Cc1noc(C(C)N2CCN(CCC(=O)N3CCOCC3)CC2)n1 (configuration not stated)	-0.0308
Cc1nc(CN2CCCC2Cn2cncn2)nc2ccccc12 (configuration not stated)	-1.63
COc1cc(C2SCC(=O)Nc3[nH]ncc32)cc(OC)c1OC (configuration not stated)	8.49
CN(C)c1cccc(C2CCCN2S(N)(=O)=O)c1 (configuration not stated)	-5.44
CCc1cc(N2CCC(NCCc3ccc(C)o3)CC2)nc(C)n1	-0.554
CN(Cc1ccc(F)cc1)Cc1nc(-c2cnccn2)no1	1.27
COc1ccc(CCCC(=O)NCc2c(C)noc2C)cc1F	-6.35
Cc1cnnn1Cc1ncn2c1CN(Cc1cccs1)CCC2	3.58

Compound	cytotoxicity at 10 µM [%]
O=C(C(O)c1ccccc1Cl)N1CCCN(Cc2cccnc2)CC1 (configuration not stated)	5.5
COc1cccc(CNC(=O)c2nc3c(s2)CCN(C(C)=O)CC3)c1	-77.4
Cc1ccc(S(=O)(=O)NCCOc2ccc3nnc(C)n3n2)s1	-6.26
CN(C)C(=O)CN1CCC2(CC1)CC(=O)c1c(ccc3ccccc13)O2	3.28
CC1CN(S(=O)(=O)c2ccc(F)cc2F)c2cccnc2O1 (configuration not stated)	2.02
CCOc1ccccc1C(C(=O)O)N(C)CC1CCOCC1 (configuration not stated)	-4.36
CSc1nccc(N2CCC3(CCCN(CC4CC4)C3)C2)n1 (configuration not stated)	-10.1
Cc1cnc(N2CCCn3c(nnc3CN(C)C(C)C)C2)nc1	4.42
Cc1noc(C2CCC3(CCN(C(=O)c4sccc4C)CC3)O2)n1 (configuration not stated)	8.94
CC(C)N(CCC#N)C(=O)c1cnc(-c2ccc3c(c2)OCO3)s1	0.247
CNC(=O)C1(c2cnccn2)CCCN1C(=O)c1c(F)cccc1F (configuration not stated)	-24.1
COCc1cc(O)nc(C2CCCN(Cc3cc(OC)ccc3F)C2)n1 (configuration not stated)	4.42
COc1cc(C(=O)Nc2cn[nH]c2)ccc1C	-7.33
Cc1noc(C)c1CCC(=O)N1CCN(CCn2cncn2)CC1	5.03
Cc1cccc(-c2nccn2C2CC(=O)N(C(C)C)C2)n1 (configuration not stated)	5.62
CN(C)C(=O)c1ccc(-c2cscn2)cc1	1.53
COc1ccc(CC(=O)N2CCC(Nc3ccc(C)nn3)CC2)cc1	-5.34
Cn1cc(CN2CCCC3(CCN(C(=O)c4cnccn4)C3)C2)cn1 (configuration not stated)	-69.6
O=C(C1CCCO1)N1CCC(Cn2cc(C3CCCC3)nn2)CC1 (configuration not stated)	5.61
Cc1nc(C2CCN(C(=O)c3cc(C4CC4)[nH]n3)CC2)no1	-6.44
